This passage reports yeast fitness results from the RNAGym collection of RNA variant scans (doi:10.1126/science.aae0568).

This sample holds only a part of the variants without activity.

B1: tRNA (parent)
chain: GUUCCGUUGGCGUAAUGGUAACGCGUCUCCCUCCUAAGGAGAAGACUGCGGGUUCGAGUCCCGUACGGAACG

Variants of B1 are the subject of this data set. Put plainly: yeast fitness relative to wild type (ratio to wild type); higher = fitter; tRNA-Arg(CCU), competitive growth, 37 C, YPD. The procedure, abridged:
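Gene amplicons from the start population and from each of six end populations were read by 100-nucleotide paired-end sequencing. Those end populations came from pooled Saccharomyces cerevisiae strains carrying tRNA-Arg(CCU) gene variants at the native locus, competed in YPD at 37°C for 24 hours. Fitness relative to wild type was worked out from changes in genotype frequencies. Genotypes needed ≥ 100 starting reads, and estimates < 0.5 were set to 0.5.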
On to GUUCCGUUGGCGUAAUGGUAAAGCGUCUCCCUCCAAAGGAGAAGACUGCGGGUUCGAGUCCCGUACGGAACG [C22A U35A], for which the yeast fitness was 0.603. As to GUUCCGUUGGCGUAAUGGUAAAGCGUCUCCCUCCUAAGGAGAAGACAGCGGGUUCGAGUCCCGUACGGAGCG [C22A U47A A70G], the yeast fitness stood at 0.577.

Turning to GUUCCGUUGGCGUAAUGGUAAAGCGUCUUCCUCCUAAGGAGAAGACUGCGGGUUCGAGUCCCGUAUGGAACG [C22A C29U C66U], the yeast fitness is no more than 0.5. Under GUUCCGUUGGCGUAAUGGUAAAGCGUCUCACUCCUAAGGAGAAGACUGCGGGUUCGAGUCCCGUACGGAACG [C22A C30A] stands 0.686. GUUCCGUUGGCGUAAUGGUAAAGCGUCUCCCUACUAAGCAGAAGACUGCGGGUUCGAGUCCCGUACGGAACG [C22A C33A G39C]: the yeast fitness is no more than 0.5. As for GUUCCGUUGGCGUAAUGGUAAAGCGUCUCUCUCCUAAGGAGAAGACUGCGGGUUCGAGUCCCGUACGGCACG [C22A C30U A69C], the yeast fitness was no more than 0.5. The figure for GUUCCGUUGGCGUAAUGGUAAAGCGUCUACCUCCUAAGGAGAACACUGCGGGUUCGAGUCCCGUACGGAACG [C22A C29A G44C] is 0.605; for GUUCCGUUGGCGUAAUGGUAAAGCGUCGCCCUCCUAAGGAGAAGACUGCGGGUUCGACUCCCGUACGGAACG [C22A U28G G58C] it is no more than 0.5; for GUUCCGUUGGCGUAAUGGUAAAGCAUCUCCCUCCUAAGGAGAAGACUGCGGGUUCGAGUCCCGUACGGAACG [C22A G25A] it is 0.992. For the variant GUUCCGUUGGCGUAAUGGUAAAGCGUCUCCCUCCUAAGGAGAAGACUGCGGGUUCGAAUCCCGUACGGAACG [C22A G58A], the yeast fitness came out at 0.866.

Turning to GUUCCGUUGGCGUAAUGGUAAAGCGUCUCCUUCCUAAGGAGAUGACUGCGGGUUCGAGUCCCGUACGGAACG [C22A C31U A43U], the yeast fitness is 0.623.

For the variant GUUCCGUUGGCGUAAUGGUAAAACGUCUCCCUCCUAGGGAGAAGACUGCGGGUGCGAGUCCCGUACGGAACG [C22A G23A A37G U54G], the yeast fitness was no more than 0.5. On to GUUCCGUUGGCGUAAUGGUAAAGCGUCUCCAUCCUAAGGAGAAGACUGCGGGCUCGCGUCCCGUACGGAACG [C22A C31A U53C A57C], for which the yeast fitness was no more than 0.5.

For the variant GUUCCGUUGGCGUAAUGGUAAAGCGUCUCCCUCCUAAGGAGAAGACUGCGGGGUCCAGUCCCGUACCGAACG [C22A U53G G56C G67C], the yeast fitness is no more than 0.5. Under GUUCCGUUGGCGUAAUGGUAAAGCGUCUCCCUCCUAAGGAGAAGACAGCGGGUUCGAGUCCCGUAAGGAACG [C22A U47A C66A] stands no more than 0.5. For GUUCCGUUGGCGUAAUGGUAAAGCGUCUCCCUUCUAAGGAGAAGACUGCGGGUGCGAGUCCCGUACGGAACG [C22A C33U U54G], the yeast fitness is no more than 0.5.

For GUUCCGUUGGCGUAAUGGUAAAGCGUCUCCCUCCUAAGGAGAAGACUCCGAGUUAGAGUCCCGUAAGGAACG [C22A G48C G51A C55A C66A], the yeast fitness is no more than 0.5.

With GUUCCGUUGGCGUAAUGGUAAAGCGUCUCGCUCGUAAGGAGAAGACUGCGGGUUCGAGUCCCGUACGGAACG [C22A C30G C34G], the yeast fitness is no more than 0.5. On to GUUCCGUUGGCGUAAUGGUAAAGCGUCUGCCUUCUAAGGAGAAGACUGCGGGUUCGAGUCCCGUACGGACCG [C22A C29G C33U A70C], for which the yeast fitness is no more than 0.5. GUUCCGUUGGCGUAAUGGUAAAGCGUCUACCUCCUAAGGAGAAGACUGCGGGUGCGAGUCCCGUACGGAACG [C22A C29A U54G]: the yeast fitness is no more than 0.5. The figure for GUUCCGUUGGCGUAAUGGUAAAGCGUCUCCCUCCUAAGGAGAAGACUGCCGGUUCGAGUCCCGUACGGAACG [C22A G50C] is 0.627; for GUUCCGUUGGCGUAAUGGUAAAGCGUCUCUCUCCUAAGGAGCAGACUGCGGGUUCGUGUCCCGUACAGAUCG [C22A C30U A42C A57U G67A A70U] it is no more than 0.5.

As to GUUCCGUUGGCGUAAUGGUAAAGCGUCUCCCUCCUAAGGAGAAGACUGCGGGUUCGAGUCCCAUACGGAACG [C22A G63A], the yeast fitness came out at 0.983. The figure for GUUCCGUUGGCGUAAUGGUAAAGCGUCUCCCUCCUAAGGAGAAGACUACGGGUUCGAGUCCCGUACGGAACG [C22A G48A] is 0.826.

Regarding GUUCCGUUGGCGUAAUGGUAAAGCGUCUCCCAUCUAAGAAGACGACUGCGGGUUCGAGUCCCGUACGGCACG [C22A U32A C33U G39A A43C A69C], the yeast fitness is no more than 0.5. For GUUCCGUUGGCGUAAUGGUAAAGCGUCUCCCUCCUAAGGAGAAGACUGCGCGUUCGUGUCCCGUACGGAACG [C22A G51C A57U], the yeast fitness worked out at 0.624. GUUCCGUUGGCGUAAUGGUAAAGCGUCUCCCUCCUAAGGAGAAGAUUGCGGGUUCGAGUCCCGUACGGAACG [C22A C46U]: the yeast fitness is 1.1. Under GUUCCGUUGGCGUAAUGGUAAAGCGUCUCCCUCCUAAGGAGAAGACUAUACGUUCGAGUCCCGAACGGACCG [C22A G48A C49U G50A G51C U64A A70C] stands 0.563; under GUUCCGUUGGCGUAAUGGUAAAGCAUCUCCCUCCUAAGGAGAAGACUGCGGGUUCGAGUCCCGUUCGGAACG [C22A G25A A65U], 0.684; under GUUCCGUUGGCGUAAUGGUAAACCGUCUCCCUCCUAAGGAGAAGACUGGGGGUUCGAGUUCCGUACGGAACG [C22A G23C C49G C60U], no more than 0.5. Under GUUCCGUUGGCGUAAUGGUAAAGCGUCUCCCUCCUAAGGAGAAGACUGCGCGUUCGAGUCCCGUACGCAACG [C22A G51C G68C] stands no more than 0.5; under GUUCCGUUGGCGUAAUGGUAAAGCGUCUCCCUCCUAAGGAGAAGACUGCGGGUUCGAGUAGCGUACGGAACG [C22A C60A C61G], 0.565; under GUUCCGUUGGCGUAAUGGUAAAGCGUCUCCGUCCUAAGGAGAAGACUGCGGGUUCGAGUCCCGUACGAAACG [C22A C31G G68A], no more than 0.5. The figure for GUUCCGUUGGCGUAAUGGUAAAGCGUCUCCCUCCUAAGGAGAAGACUGCGGGUUCGAGUCGCGUACGGAACG [C22A C61G] is 0.594; for GUUCCGUUGGCGUAAUGGUAAAGCGUCUCCCUCCUAAGGAGAAGACUGAGGGUUCGAGUCUCGUACGGAACG [C22A C49A C61U] it is no more than 0.5; for GUUCCGUUGGCGUAAUGGUAAAGCGUCUCCCUCCUAAGGAGAAGACUGCGGGUUCGAGUCCAGUACGGAACG [C22A C62A] it is 0.785. As for GUUCCGUUGGCGUAAUGGUAAAGCGUCUCCCUCCUAAGGAGAAGACAGCGGGUUCGAGUCCCGUACGGAACG [C22A U47A], the yeast fitness worked out at 0.629. The figure for GUUCCGUUGGCGUAAUGGUAAAGCGCCUCCCUCCUAAGGAGAAGACCGCGGGUUCGAGUCCCGUACGGAACG [C22A U26C U47C] is 0.541.
